Screening results (PubChem)
In the library only some 2.5% were active in any assay of this set; here they are far more common.
TRPC6 act: mouse TRPC6 channel activators, primary screen, cell-based, HEK293, membrane potential dye; Short transient receptor potential channel 6 (Mus musculus), Q61143; B-score at 10 µM; AID 2550, 2010; HEK293-TRPC6 membrane potential dye fluorescence; active compounds read high; hit rate 0.13% among 310,000;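 active = B-score of the integrated fluorescence ratio above library mean plus 3 SD, and starting fluorescence ratio within library mean plus 5 SD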;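 note: higher score means more depolarization so channel activation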
TRPC6 inhibitor: mouse TRPC6 channel inhibitors, primary screen, cell-based, HEK293, membrane potential dye; hit rate 1.1% among 310,000; ACh-evoked depolarization; active compounds read low; Short transient receptor potential channel 6 (Mus musculus), Q61143; AID 2553, 2010; B-score at 10 µM;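 active = B-score under library mean minus 3 SD, initial fluorescence not abnormally high, positive integrated signal ratio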;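 note: B-score derived from integrated fluorescence ratio over the kinetic read; more negative B-score means stronger inhibition of depolarization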
TRPC4 act: activators of mouse TRPC4 channel, primary screen, Fluo4 calcium, HEK293 TRPC4beta/mu-opioid cells. Short transient receptor potential channel 4 (Mus musculus), Q9QUQ5. Fluo4 calcium fluorescence; active compounds read high. B-score at 10 µM. hit rate 0.49% among 310,000. AID 2237, 2010;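 active = B-score above 5 SD of library B-scores, and initial fluorescence ratio not above library mean plus 5 SD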;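 note: positive B-score marks a calcium rise read as TRPC4 activation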
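System: HEK293 cells stably co-expressing mouse TRPC4beta and mu-opioid receptor; Schedule: Fluo4 dye loading 45 min at room temperature, 110 s recording; Detection: Fluo4 fluorescence, kinetic; Evaluation: B-scored integrated calcium fluorescence ratio; Controls: buffer (low) and maximal DAMGO (high).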
DSG3 Ab inh: inhibitors of pemphigus antibody binding to DSG3, primary screen, biochemical, bead-based, flow cytometry, scFv-GFP; Desmoglein-3 (Homo sapiens), P32926; DSG3-coupled beads, scFv-anti-DSG3-GFP binding; active compounds read low; binding (percent of control), % at 10 µM; hit rate 0.48% among 310,000;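 active = binding more than 3 SD below its plate's average and above zero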;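 note: hits lower antibody fragment binding to DSG3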
Target sequence (P32926 whole entry, looked up, the tested form may be a part): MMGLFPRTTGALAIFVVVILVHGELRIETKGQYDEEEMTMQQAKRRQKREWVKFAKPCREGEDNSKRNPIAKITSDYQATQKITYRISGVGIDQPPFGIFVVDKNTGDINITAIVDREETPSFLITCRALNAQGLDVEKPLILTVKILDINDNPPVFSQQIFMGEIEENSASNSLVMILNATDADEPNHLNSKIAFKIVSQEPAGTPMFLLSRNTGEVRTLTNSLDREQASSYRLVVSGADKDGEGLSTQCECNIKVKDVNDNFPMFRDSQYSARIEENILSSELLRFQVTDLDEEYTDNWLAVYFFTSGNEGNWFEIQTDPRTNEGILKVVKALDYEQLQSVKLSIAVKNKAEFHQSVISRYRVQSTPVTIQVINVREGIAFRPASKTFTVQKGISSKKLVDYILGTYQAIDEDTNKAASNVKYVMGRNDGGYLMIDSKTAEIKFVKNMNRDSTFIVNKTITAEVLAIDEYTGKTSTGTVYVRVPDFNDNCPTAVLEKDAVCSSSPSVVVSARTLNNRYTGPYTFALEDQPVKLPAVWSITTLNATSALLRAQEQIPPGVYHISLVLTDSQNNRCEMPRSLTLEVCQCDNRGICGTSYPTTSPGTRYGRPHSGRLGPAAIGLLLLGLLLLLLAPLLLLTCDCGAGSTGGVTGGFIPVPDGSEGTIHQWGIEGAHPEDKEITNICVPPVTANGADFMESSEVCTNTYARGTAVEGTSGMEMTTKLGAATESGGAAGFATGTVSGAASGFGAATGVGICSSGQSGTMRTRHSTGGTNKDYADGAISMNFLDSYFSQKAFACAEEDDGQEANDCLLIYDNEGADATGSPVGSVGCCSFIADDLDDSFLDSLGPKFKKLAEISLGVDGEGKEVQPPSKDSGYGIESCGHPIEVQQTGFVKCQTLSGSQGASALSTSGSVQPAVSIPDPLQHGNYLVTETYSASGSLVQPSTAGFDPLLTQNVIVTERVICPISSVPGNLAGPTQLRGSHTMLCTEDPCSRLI
TRPC4 PAM: positive allosteric modulators of TRPC4, primary screen, cell-based, mouse TRPC4beta, HEK293 mu-opioid, Fluo-4 calcium; Short transient receptor potential channel 4 (Mus musculus), Q9QUQ5; DAMGO EC20, Fluo-4 Ca2+ flux; active compounds read high; B-score at 10 µM; hit rate 0.42% among 310,000; AID 2227, 2009;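 active = B-score of calcium response area above 5 SD of library B-scores, with initial fluorescence ratio within 5 SD of library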;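 note: B-score of integrated fluorescence ratio over time as area under calcium response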
TRPC4 inh: inhibitors of mouse TRPC4 channel, primary screen, Fluo4 calcium, HEK293 TRPC4beta/mu-opioid cells. B-score at 10 µM. AID 2247, 2010. Short transient receptor potential channel 4 (Mus musculus), Q9QUQ5. hit rate 0.39% among 300,000. DAMGO-evoked Fluo4 calcium flux; active compounds read low;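 active = B-score over 3 SD under the library average, no early fluorescence shift, positive overall ratio signal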
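Assay system: Stable TRPC4beta/mu-opioid receptor HEK293 cells | Reagent: DAMGO in two steps, submaximal then maximal | Compound dosing: Single concentration per test compound | Signal: Fluo4 Ca2+ flux fluorescence | Evaluation: Per-well B score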
HEK293 MPD ctr: parental HEK293 membrane potential modulation, confirmation, counter-screen for TRPC6 modulator project, cell-based. membrane potential dye fluorescence. hit rate 51% among 2,400. shares compounds with TRPC6 inhibitor. membrane potential signal change, % at 10 µM;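 active = membrane potential signal moves up or down beyond 5 SD from buffer-only wells, on both duplicate plates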
HEK293 MPD ctr 2: second counter-screen for TRPC6 modulators: effect in parental HEK293 cells. shares compounds with TRPC6 inhibitor. membrane potential dye fluorescence; after compound, maximal acetylcholine stimulation. hit rate 14% among 2,400. inhibition, % at 10 µM;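 active = membrane potential signal drops by more than 5 SD from the mean control signal, in both duplicate plates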;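 note: plate controls were acetylcholine ECmax control wells for no effect and buffer only wells for full effect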
TRPC4 ctr mod: TRPC4 modulation by TRPC6 hit compounds, confirmation, selectivity assay for TRPC6 modulator project, cell-based, HEK293 TRPC4/mu-opioid, membrane potential dye, mouse; hit rate 69% among 2,400; shares compounds with TRPC6 inhibitor; percent change from control (negative = decrease, positive = increase), % at 10 µM; membrane potential fluorescence; AID 488927, 2010;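 active = membrane potential signal moved up or down beyond 5 SD of buffer control wells, in both duplicate plates, actives on both sides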;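 note: plate controls were assay buffer wells for no effect and DAMGO maximal-effect wells for full effect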
TRPC4/MOR inh 2: second selectivity test of TRPC6 modulators against mouse TRPC4; shares compounds with TRPC6 inhibitor; HEK293 TRPC4/mu-opioid, membrane potential dye fluorescence; stimulated with maximal-effect DAMGO; inhibition, % at 10 µM; hit rate 55% among 2,400; AID 488928;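 active = drop in membrane potential signal beyond 5 SD of the control wells in both duplicate plates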;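 note: TRPC4 counter screen for TRPC6 hits run under conditions tuned for TRPC6 not TRPC4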
TRPC6 block conf: mouse TRPC6 channel inhibitors, confirmation, HEK293 cells, membrane potential dye, duplicate; shares compounds with TRPC6 inhibitor; ACh-evoked depolarization; inhibition, % at 10 µM; hit rate 43% among 3,300;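 active = fluorescence ratio falls more than 5 SD below the full-stimulation control mean, in both duplicate runs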;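 note: integrated fluorescence ratio of peak minus minimum over baseline after agonist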
TRPC6 act confirm: mouse TRPC6 channel activators, confirmation, HEK293 cells, membrane potential dye, duplicate | HEK293-TRPC6 membrane potential dye fluorescence, FDSS | hit rate 11% among 2,800 | shares compounds with TRPC6 inhibitor | activation, % at 10 µM;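 active = ratio signal rise beyond 5 SD above unstimulated control wells' mean, seen in both duplicate runs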;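 note: plate controls were buffer EC0 wells for no effect and acetylcholine ECmax response for full effect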
Numbers without * were called inactive; i = inactive; · = no result given; + = active, no number.

SMILES	TRPC6 act	TRPC6 inhibitor	TRPC4 act	DSG3 Ab inh	TRPC4 PAM	TRPC4 inh	HEK293 MPD ctr	HEK293 MPD ctr 2	TRPC4 ctr mod	TRPC4/MOR inh 2	TRPC6 block conf	TRPC6 act confirm
CCCCOc1ccc(C(=O)NNC(=O)C2C3C=CC(C3)C2C(=O)O)cc1 (configuration not stated)	i	i	i	99.4	i	i	·	·	·	·	·	·
CC(C)C(=O)N1CCN(c2ccccc2NC(=O)c2ccc(Br)o2)CC1	·	·	·	92.3	·	·	·	·	·	·	·	·
Cc1ccc(-n2ncc(C(=O)N3CCN(C(=O)c4ccco4)CC3)c2C2CCN(C(=O)OC(C)(C)C)CC2)cc1C	i	-5.62*	i	104.5	i	i	i	i	i	i	i	·
CCCCCc1nnc(NC(=O)c2cccc(S(=O)(=O)N3CCOCC3)c2)s1	·	·	·	100.7	·	·	·	·	·	·	·	·
Cc1ccc(OCCCC(=O)Nc2nc3ccccc3[nH]2)cc1	i	-7.02*	i	101.8	i	i	i	i	i	i	i	i
COc1ccccc1C(CNc1ncnc2sc(C)c(C)c12)N(C)C (configuration not stated)	i	i	i	131.1	i	i	·	·	·	·	·	·
C=CCOc1c(CNC2CCCC2)cc(Cl)cc1OC	i	-5.42*	i	110.7	i	-6*	431.0%*	151.0%*	99.0%*	90.5%*	95.0%*	·
COc1ccc(S(=O)(=O)N2CCC(C(=O)Nc3ccc(S(=O)(=O)N4CCCC4)cc3)CC2)cc1OC	i	-5.42*	i	108.6	i	i	i	i	i	i	i	i
